Legend:
Format in all cases: functional
Trypanosoma cruzi [1] = assay: Antimicrobial activity against Trypanosoma cruzi Y infected IFN-gamma knock out C57BL/6 mouse Chagas disease model assessed as percent of cured mouse at 100 mg/kg, po after 20 days
Procedure, shortened: (§1)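 Male mice, 8–10 weeks, infected i.p. with 5,000 blood trypomastigotes (Y strain, passaged in Swiss-Webster mice). From 4 dpi, dosed orally once daily for 20 consecutive days in water with arabic gum. Fresh tail blood examined to 60 dpi. Aparasitemic mice were then bled (0.5 ml), and blood was cultured in LIT medium at 28°C for 30–60 days. Cure means negative by both methods.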

Mus musculus [2] = assay: Effect on survival in Trypanosoma cruzi Y infected IL12 knock out C57BL/6 mouse Chagas disease model assessed as mean survival time at 100 mg/kg, po after 20 days
Procedure, shortened: (§2)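 Male C57BL/6 mice aged 8–10 weeks (wild-type or cytokine KO) were infected i.p. with 5,000 Y-strain blood trypomastigotes. Treatment was oral, 100 mg/kg once daily in water with arabic gum, from 4 dpi for 20 consecutive days. Deaths were recorded up to 60 dpi, and mortality was given as deaths/total. Mean survival time assigned survivors a death time of exactly 60 days. Log rank and Peto-Peto-Wilcoxon tests were used.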

Trypanosoma cruzi [3] = assay: Antimicrobial activity against Trypanosoma cruzi Y infected IL12 knock out C57BL/6 mouse Chagas disease model assessed as percent of cured mouse at 100 mg/kg, po after 20 days; procedure, shortened: as §1
Mus musculus [4] = assay: Mortality rate in Trypanosoma cruzi Y infected IL12 knock out C57BL/6 mouse Chagas disease model at 100 mg/kg, po after 20 days; procedure, shortened: as §2
Mus musculus [5] = assay: Effect on survival in Trypanosoma cruzi Y infected C57BL/6 mouse Chagas disease model assessed as mean survival time at 100 mg/kg, po after 20 days; procedure, shortened: as §2
Mus musculus [6] = assay: Mortality rate in Trypanosoma cruzi Y infected IFN-gamma knock out C57BL/6 mouse Chagas disease model at 100 mg/kg, po after 20 days; procedure, shortened: as §2
Trypanosoma cruzi [7] = assay: Antimicrobial activity against Trypanosoma cruzi Y infected wild type C57BL/6 mouse Chagas disease model assessed as percent of cured mouse at 100 mg/kg, po after 20 days; procedure, shortened: as §1
Mus musculus [8] = assay: Effect on survival in Trypanosoma cruzi Y infected IFN-gamma knock out C57BL/6 mouse Chagas disease model assessed as mean survival time at 100 mg/kg, po after 20 days; procedure, shortened: as §2
Mus musculus [9] = assay: Mortality rate in Trypanosoma cruzi Y infected wild type C57BL/6 mouse Chagas disease model at 100 mg/kg, po after 20 days; procedure, shortened: as §2
Mus musculus [10] = assay: Effect on survival in Trypanosoma cruzi Y infected C57BL/6 mouse Chagas disease model assessed as mean survival time at 20 mg/kg, po twice daily after 20 days
Procedure, shortened: (§3)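 Male C57BL/6 mice aged 8–10 weeks (wild-type or cytokine KO) were infected i.p. with 5,000 Y-strain blood trypomastigotes. From 4 dpi they received 20 mg/kg/day orally, split into two daily doses, for 20 days, in 2% methylcellulose with 0.5% Tween 80. Deaths were tracked to 60 dpi, and mortality was given as deaths/total. Mean survival time counted survivors as dying at 60 days. Log rank and Peto-Peto-Wilcoxon tests were used.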

Trypanosoma cruzi [11] = assay: Antimicrobial activity against Trypanosoma cruzi Y infected IL12 knock out C57BL/6 mouse Chagas disease model assessed as percent of cured mouse at 20 mg/kg, po twice daily after 20 days
Procedure, shortened: (§4)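 Male C57BL/6 mice aged 8–10 weeks (wild-type, IL-12p40 KO or IFN-γ KO) were infected i.p. with 5,000 blood trypomastigotes of the Y strain. From 4 dpi they were dosed orally at 20 mg/kg/day, split into two daily doses, for 20 consecutive days, in 2% methylcellulose with 0.5% Tween 80. Mice negative on fresh blood at 60 dpi had 0.5 ml orbital blood cultured in LIT medium at 28°C for 30–60 days. Cure meant negative on both tests.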

Mus musculus [12] = assay: Mortality rate in Trypanosoma cruzi Y infected IL12 knock out C57BL/6 mouse Chagas disease model at 20 mg/kg, po twice daily after 20 days; procedure, shortened: as §3
Mus musculus [13] = assay: Mortality rate in Trypanosoma cruzi Y infected wild type C57BL/6 mouse Chagas disease model at 20 mg/kg, po twice daily after 20 days; procedure, shortened: as §3
Mus musculus [14] = assay: Effect on survival in Trypanosoma cruzi Y infected IL12 knock out C57BL/6 mouse Chagas disease model assessed as mean survival time at 20 mg/kg, po twice daily after 20 days; procedure, shortened: as §3
Mus musculus [15] = assay: Mortality rate in Trypanosoma cruzi Y infected IFN-gamma knock out C57BL/6 mouse Chagas disease model at 20 mg/kg, po twice daily after 20 days; procedure, shortened: as §3
Trypanosoma cruzi [16] = assay: Antimicrobial activity against Trypanosoma cruzi Y infected IFN-gamma knock out C57BL/6 mouse Chagas disease model assessed as percent of cured mouse at 20 mg/kg, po twice daily after 20 days; procedure, shortened: as §4
Mus musculus [17] = assay: Effect on survival in Trypanosoma cruzi Y infected IFN-gamma knock out C57BL/6 mouse Chagas disease model assessed as mean survival time at 20 mg/kg, po twice daily after 20 days; procedure, shortened: as §3
Trypanosoma cruzi [18] = assay: Antimicrobial activity against Trypanosoma cruzi Y infected wild type C57BL/6 mouse Chagas disease model assessed as percent of cured mouse at 20 mg/kg, po twice daily after 20 days; procedure, shortened: as §4

O=C(Cn1ccnc1[N+](=O)[O-])NCc1ccccc1 [BENZNIDAZOLE]
Activity (Trypanosoma cruzi [1]): 0%
MST (Mus musculus [2]): 59.6 days
Activity (Trypanosoma cruzi [3]): 39%
Activity (Mus musculus [4]): 17%
MST (Mus musculus [5]): >60 days
Activity (Mus musculus [6]): 100%
Activity (Trypanosoma cruzi [7]): 86%
MST (Mus musculus [8]): 42.1 days
Activity (Mus musculus [9]): 0%

CC[C@@H]([C@H](C)O)n1ncn(-c2ccc(N3CCN(c4ccc(OC[C@@H]5CO[C@@](Cn6cncn6)(c6ccc(F)cc6F)C5)cc4)CC3)cc2)c1=O [POSACONAZOLE]
MST (Mus musculus [10]): >60 days
Activity (Trypanosoma cruzi [11]): 35%
Activity (Mus musculus [12]): 23%
Activity (Mus musculus [13]): 0%
MST (Mus musculus [14]): 59.2 days
Activity (Mus musculus [15]): 30%
Activity (Trypanosoma cruzi [16]): 15%
MST (Mus musculus [17]): 52.1 days
Activity (Trypanosoma cruzi [18]): 89%

Reference: ChEMBL document CHEMBL1146194, “The Anti-Trypanosoma cruzi activity of posaconazole in a murine model of acute Chagas' disease is less dependent on gamma interferon than that of benznidazole” (2007)
